Reference: ChEMBL document CHEMBL3085663, “Hypoxia-targeting carbonic anhydrase IX inhibitors by a new series of nitroimidazole-sulfonamides/sulfamides/sulfamates” (J Med Chem, 2013)
The source made the active and inactive calls. The rule behind the calls is not given here.

Legend:
[1] = test system: HeLa; assay: Reduction in hypoxia-induced extracellular acidosis in human HeLa cells at 1 mM after 24 hrs; format: functional, cell-based
In short: (§1)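 Exponentially growing HT-29 or HeLa cells were cultured in DMEM with 10% FBS, under hypoxia (0.2% O₂, 5% CO₂, balance N₂) or normoxia (20% O₂, 5% CO₂). Compounds were added in medium with 1% DMSO at final 0.1 or 1 mM. Medium pH was measured before and immediately after incubation, reported as ΔpHe, as mean ± SD of at least three independent experiments.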

[2] = test system: HT-29; assay: Reduction in hypoxia-induced extracellular acidosis in human HT-29 cells at 1 mM after 24 hrs; format: functional, cell-based; in short: as §1
[3] = molecular target: Carbonic anhydrase 9 (Homo sapiens, UniProt Q16790); assay: Inhibition of recombinant human catalytic domain of carbonic anhydrase-9 preincubated for 15 mins by stopped-flow CO2 hydration assay
[4] = molecular target: Carbonic anhydrase 1 (Homo sapiens, UniProt P00915); assay: Inhibition of full length human cytosolic carbonic anhydrase-1 preincubated for 15 mins by stopped-flow CO2 hydration assay
[5] = molecular target: Carbonic anhydrase 2 (Homo sapiens, UniProt P00918); assay: Inhibition of full length human cytosolic carbonic anhydrase-2 preincubated for 15 mins by stopped-flow CO2 hydration assay
[6] = molecular target: Carbonic anhydrase 12 (Homo sapiens, UniProt O43570); assay: Inhibition of recombinant human catalytic domain of carbonic anhydrase-12 preincubated for 15 mins by stopped-flow CO2 hydration assay
[7] = test system: HT-29; assay: Antitumor activity against human HT-29 cells xenografted in NMRI-nu mouse assessed as time to reach 4x starting volume of tumor at 5 mg/kg, iv administered on day 3 for 3 weeks (reference value: 14.07 days); format: functional
In short: (§2)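 HT-29 cells in Matrigel were injected s.c. into the lateral flank of adult NMRI-nu mice (28−32 g). Dosing started at a tumour volume of 250 mm³ and was given i.v. One arm received 10 mg/kg daily for 3 days in 0.9% NaCl with 1% DMSO via the lateral tail vein. The other arm received 5 mg/kg at day 3. The schedule was repeated over 3 weeks. Read-out was time to reach 4× starting tumour volume against vehicle.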

[8] = test system: HT-29; assay: Antitumor activity against human HT-29 cells xenografted in NMRI-nu mouse assessed as tumor growth inhibition at 5 mg/kg, iv administered on day 3 for 3 weeks; format: functional, organism-based; design: dose 5 mg/kg; in short: as §2
[9] = test system: Mus musculus; assay: Toxicity in NMRI-nu mouse xenografted with HT-29 cells assessed as body weight loss at 5 mg/kg, iv administered on day 3 for 3 weeks; format: organism-based; design: dose 5 mg/kg, route intravenous; conditions: in vivo, 504 h
[10] = test system: HeLa; assay: Reduction in hypoxia-induced extracellular acidosis in human HeLa cells at 0.1 to 1 mM after 24 hrs; format: functional, cell-based; in short: as §1
[11] = test system: Mus musculus; assay: Toxicity in NMRI-nu mouse xenografted with HT-29 cells assessed as body weight loss at 10 mg/kg, iv administered 3 days per week for 3 weeks; format: organism-based; design: dose 10 mg/kg, route intravenous; conditions: in vivo
[12] = test system: HT-29; assay: Antitumor activity against human HT-29 cells xenografted in NMRI-nu mouse assessed as tumor growth inhibition at 10 mg/kg, iv administered 3 days per week for 3 weeks; format: functional, organism-based; design: dose 10 mg/kg; in short: as §2
[13] = test system: HT-29; assay: Antitumor activity against human HT-29 cells xenografted in NMRI-nu mouse assessed as time to reach 4x starting volume of tumor at 10 mg/kg, iv administered 3 days per week for 3 weeks (reference value: 14.07 days); format: functional; in short: as §2
[14] = test system: HeLa; assay: Reduction in hypoxia-induced extracellular acidosis in human HeLa cells after 24 hrs; format: functional, cell-based; in short: as §1
[15] = test system: HT-29; assay: Reduction in hypoxia-induced extracellular acidosis in human HT-29 cells after 24 hrs; format: functional, cell-based; in short: as §1

Chain of Carbonic anhydrase 1 (P00915 whole entry): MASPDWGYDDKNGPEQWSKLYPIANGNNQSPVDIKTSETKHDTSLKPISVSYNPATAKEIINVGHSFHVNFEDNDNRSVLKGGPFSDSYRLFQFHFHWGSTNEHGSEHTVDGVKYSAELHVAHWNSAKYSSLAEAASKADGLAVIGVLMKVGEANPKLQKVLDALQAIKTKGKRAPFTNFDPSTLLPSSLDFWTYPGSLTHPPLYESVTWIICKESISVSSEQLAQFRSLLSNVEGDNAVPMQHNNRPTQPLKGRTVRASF
Chain of Carbonic anhydrase 12 (O43570 whole entry, the tested form may be a part): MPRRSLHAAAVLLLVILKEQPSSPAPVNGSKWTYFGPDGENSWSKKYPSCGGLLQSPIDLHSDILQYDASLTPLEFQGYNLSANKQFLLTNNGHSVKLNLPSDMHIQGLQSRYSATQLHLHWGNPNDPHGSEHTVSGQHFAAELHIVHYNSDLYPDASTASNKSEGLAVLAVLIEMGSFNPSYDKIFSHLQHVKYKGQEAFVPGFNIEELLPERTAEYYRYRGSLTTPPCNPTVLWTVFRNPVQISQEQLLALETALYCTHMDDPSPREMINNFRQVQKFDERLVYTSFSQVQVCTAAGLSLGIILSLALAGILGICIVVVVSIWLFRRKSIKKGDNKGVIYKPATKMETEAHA

Compound	Ki [3] [nM]	Activity [1]	Activity [2]	further results
Cc1ncc([N+](=O)[O-])n1CCOS(N)(=O)=O	–	Active	Active	–
COc1cccc2c1C(=O)c1c(O)c3c(c(O)c1C2=O)C[C@@](O)(C(=O)CO)C[C@@H]3O[C@H]1C[C@H](N)[C@H](O)[C@H](C)O1 [DOXORUBICIN]	–	–	–	Time [7]: 23.39 days; TGI [8]: Active; Activity [9]: Non-toxic
Cc1ncc([N+](=O)[O-])n1CCNS(N)(=O)=O [DTP-348]	–	Active	Active	Activity [11]: Non-toxic; TGI [12]: Active; Time [13]: 25.43 days; Activity [14]: Dose-dependent effect; Activity [15]: Dose-dependent effect
Cc1ncc([N+](=O)[O-])n1CCNC(=S)Nc1ccc(S(N)(=O)=O)cc1	7.3	Active	Active	–
NS(=O)(=O)c1ccc(CCNC(=O)Cn2ccnc2[N+](=O)[O-])cc1	8	–	–	–

Continued, in another order:

Ki [3] [nM]	Compound	Activity [1]	Activity [2]	further results
41	NS(=O)(=O)NCCn1ccnc1[N+](=O)[O-]	–	–	–
> 20000	Cc1ncc([N+](=O)[O-])n1CCNS(C)(=O)=O	–	–	Ki [4]: > 20000 nM; Ki [5]: > 20000 nM; Ki [6]: > 20000 nM
21	Cc1nccn1CCCNS(N)(=O)=O	–	–	–
7.2	Cc1ncc([N+](=O)[O-])n1CCNC(=S)NCc1ccc(S(N)(=O)=O)cc1	–	–	–
8.3	Cc1ncc([N+](=O)[O-])n1CCNC(=S)NCCc1ccc(S(N)(=O)=O)cc1	Active	Active	Activity [10]: Active
> 20000	CS(=O)(=O)NCCn1ccnc1[N+](=O)[O-]	–	–	Ki [4]: > 20000 nM; Ki [5]: > 20000 nM; Ki [6]: > 20000 nM
